Compound activity: PubChem BioAssay, The Scripps Research Institute Molecular Screening Center
Sampled rows, rich in hits. Any-hit rate of the full collection: about 3.5%.
SIAE inh – inhibitors of human sialic acid acetylesterase SIAE; inhibition, % at 9.66 µM; SIAE FP-Rh probe binding, fluorescence polarization; hit rate 0.69% among 370,000; Q9HAT2; AID 1053197;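 active = inhibition above a cutoff: mean of compounds within the control limits plus 3 SD of those, cut at about 17% in these data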;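 note: 0% = plate median of compound wells and 100% = probe without SIAE protein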
PRMT1 inh – PRMT1 (human) inhibition, primary screen | Q99873 | recombinant PRMT1, activity-based probe fluorescence polarization | inhibition, % at 2.79 µM | hit rate 1.3% among 370,000;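 active = inhibition above about 21% made by adding two undisclosed values, limit read from the data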
Target sequence (Q99873 whole entry, looked up): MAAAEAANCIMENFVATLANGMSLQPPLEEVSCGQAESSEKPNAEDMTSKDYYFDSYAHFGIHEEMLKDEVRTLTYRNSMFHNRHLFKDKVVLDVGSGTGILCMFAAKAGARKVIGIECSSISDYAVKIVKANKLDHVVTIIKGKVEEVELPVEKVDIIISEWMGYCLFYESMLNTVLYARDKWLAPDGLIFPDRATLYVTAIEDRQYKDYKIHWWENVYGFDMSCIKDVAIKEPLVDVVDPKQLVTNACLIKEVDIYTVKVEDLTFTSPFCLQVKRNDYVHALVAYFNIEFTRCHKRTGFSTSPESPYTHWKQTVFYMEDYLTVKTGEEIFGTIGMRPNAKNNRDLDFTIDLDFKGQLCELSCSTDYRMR
HTRA1 inhibitor – blocks human HTRA1 serine peptidase. recombinant HTRA1, FP-rhodamine activity-based probe, fluorescence polarization. AID 504803. inhibition, % at 5.96 µM. Q92743. hit rate 0.5% among 340,000; in the data active = inhibition above about 36%;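 note: 0% = enzyme with DMSO and 100% = wells lacking enzyme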
TCR CD3 inh – blocks the human TCR-CD3 interaction. AID 651800. inhibition, % at 9.4 µM. TAMRA-labeled TCR probe fluorescence, biochemical. hit rate 0.37% among 360,000; in the data active = inhibition above about 19%;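 note: recombinant mutant TCR 2C K166C tagged with TAMRA read by polarization; 0% = receptor in buffer alone and 100% = receptor with positive control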
rCAG binder – r(CAG) repeat RNA binding; TO-PRO-1 dye displacement fluorescence; inhibition, % at 3 µM; hit rate 1.3% among 370,000; AID 651821;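 active = inhibition above the plate cutoff, the mean of all test compounds on that plate plus 3 SD, cut at about 35% in these data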;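 note: 0% = DMSO alone and 100% = 100 µM mitoxantrone as full dye displacement; higher means more dye released from RNA so lower well fluorescence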
ABHD4 inh – inhibits mouse alpha/beta hydrolase domain 4 | purified mABHD4, FP-Rh probe fluorescence polarization | inhibition, % at 8.92 µM | hit rate 0.54% among 370,000 | AID 720543;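 active = inhibition exceeding the mean over every tested compound plus 3 SD, cut at about 30% in these data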;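 note: 0% = plate median of compound wells and 100% = S159A mutant with DMSO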
Target sequence (Q8VD66 whole entry, looked up, the tested form may be a part): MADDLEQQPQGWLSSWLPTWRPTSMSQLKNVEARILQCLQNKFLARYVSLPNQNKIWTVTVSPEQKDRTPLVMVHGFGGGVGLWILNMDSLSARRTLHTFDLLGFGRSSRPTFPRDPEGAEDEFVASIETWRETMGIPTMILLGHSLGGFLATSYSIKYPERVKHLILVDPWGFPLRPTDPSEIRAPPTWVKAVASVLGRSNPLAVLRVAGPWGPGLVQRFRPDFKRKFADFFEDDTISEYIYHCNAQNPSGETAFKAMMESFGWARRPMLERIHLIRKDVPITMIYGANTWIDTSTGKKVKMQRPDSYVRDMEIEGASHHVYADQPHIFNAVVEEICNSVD
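Material: mouse ABHD4 enzyme, wild type; Benchmarks: S159A mutant high control, sample median low control; Buffer or medium: HEPES pH 7.0, NaCl, Pluronic buffer; Signal: fluorescence polarization; Read-out: percent inhibition of probe binding, normalized to plate controls; Timing: pre-incubation 45 min, probe exposure 60 min, at 25 °C; Dosing: 8.92 µM, single dose.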
PRMT1 confirm – confirmation of human PRMT1 inhibitors; shares compounds with PRMT1 inh; recombinant His-PRMT1, activity-based probe fluorescence polarization; inhibition, % at 2.79 µM; hit rate 42% among 3,300;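 active = mean inhibition across replicates above the hit cutoff derived for the earlier primary screen, cut at about 22% in these data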
Starred values were filed as active, the others as inactive; . = not tested or not shown.

SMILES | SIAE inh | PRMT1 inh | HTRA1 inhibitor | TCR CD3 inh | rCAG binder | ABHD4 inh | PRMT1 confirm
COc1cccc(/C=N/Nc2ccnc(=O)[nH]2)c1O | 3 | -2 | 6 | -6 | 1 | -2 | .
O=C(CN(CCc1ccccc1)S(=O)(=O)c1ccc(Cl)s1)N1CCOCC1 | 3 | 0 | . | . | 1 | -3 | .
COc1cc(C(c2nnnn2C(C)(C)C)N2CCN(c3nc4ccccc4s3)CC2)ccc1O (stereo not drawn) | -4 | 44* | -3 | 1 | -1 | 1 | 31*
CC(=O)Nc1c(O)nc(SCC(=O)Nc2cccc(C)c2)[nH]c1=O | 3 | 54* | -2 | 4 | -2 | 9 | 3
CC(=O)Nc1ccc2cc3ccc(NC(C)=O)cc3nc2c1 | -7 | 37* | 9 | -5 | 8 | 5 | 22*
COc1ccc(N(CC(=O)NCc2ccc(C)cc2)S(=O)(=O)c2c(C)[nH]c(=O)[nH]c2=O)cc1 | -2 | -6 | 2 | -4 | 11 | -12 | .
Cc1ccc(-c2c(NC(=O)c3cccc(C)c3)nc3ncccn23)cc1 | 0 | -3 | . | . | 5 | 9 | .
NC(=O)c1c(NC(=O)C2CCCO2)sc2c1CCCCC2 (stereo not drawn) | 4 | 28* | 7 | -1 | 8 | 14 | 7
CC1(C)CC2CC(C)(CN2S(=O)(=O)c2ccc(C(=O)Nc3ccc(Cl)c(S(=O)(=O)N4CCOCC4)c3)cc2)C1 (stereo not drawn) | -44 | -3 | 3 | 3 | 4 | -11 | .
COC(=O)C1=C(C)NC(C)=C(C(=O)OCC(C)C)C1c1ccccc1[N+](=O)[O-] (stereo not drawn) | 6 | 25* | 6 | 3 | 0 | 18 | 18
O=C(O)c1ccc(Nc2nc(-c3ccc([N+](=O)[O-])cc3)nc3ccccc23)cc1 | 2 | -5 | -3 | 1 | 13 | -6 | .
COC(=O)C1CN(Cc2ccccc2)CCS(=O)(=O)N1Cc1cn(Cc2ccc(C)cc2)nn1 (stereo not drawn) | 8 | -6 | . | . | -1 | 7 | .
O=C(Cc1ccc(Cl)cc1Cl)Nc1cccc(S(=O)(=O)Nc2ccccc2F)c1 | -14 | 21 | -27 | -9 | 29 | -4 | .
CC(=O)Nc1ccc(SC(Sc2ccc(NC(C)=O)cc2)c2ccccc2)cc1 | -17 | 29* | -40 | -5 | 6 | -40 | 22*
CC(C)(C)OC(=O)NCCCc1ccc2c(c1)[C@]1(CCC[C@@H](OCc3ccccc3)[C@@H]1NC(=O)CCc1ccccc1)C(=O)N2Cc1ccccc1 | -7 | 3 | . | . | 12 | -10 | .
CSc1nc2ccc(S(=O)(=O)N3CCOCC3)cc2s1 | 0 | 1 | -3 | 0 | -4 | 1 | .
CC(C)C[C@H]1COc2cccc(F)c2S(=O)(=O)N1Cc1cn(Cc2ccc(Cl)cc2)nn1 | -3 | -1 | . | . | 3 | -18 | .
Cn1c(=O)[nH]c2c(Br)nccc21 | 2 | -3 | . | . | 1 | 6 | .
COc1ccccc1NC(=O)c1ccc2nsnc2c1 | 3 | -1 | -4 | 2 | -2 | 0 | .
CC1Cc2cc(S(=O)(=O)NCc3ccccc3)ccc2N1C(=O)C1CC1 (stereo not drawn) | -5 | 47* | 4 | -5 | -2 | -11 | 3
FC(F)(F)c1cc(Cl)c2nc(-c3ccco3)c(Cc3ccccc3C(F)(F)F)n2c1 | 4 | 47* | . | 6 | 58* | -2 | 15
Cc1ccc(S(=O)(=O)NCCCNS(C)(=O)=O)cc1 | -3 | 2 | -1 | 2 | -1 | -5 | .
Cc1ccc(-c2nc3ncccn3c2NC(=O)Nc2ccc(OC(F)(F)F)cc2)cc1 | 6 | -5 | . | . | 11 | 5 | .
O=C(C1=NN[C@@H]2C(=O)N(c3cccc(F)c3)C(=O)[C@H]12)c1cnccn1 | 3 | 36* | . | -6 | 8 | -6 | 14
S=c1[nH]nc(-c2n[nH]c3c2CCC3)n1N=Cc1c2ccccc2cc2ccccc12 | -3 | 50* | . | . | 26 | -3 | 49*
SMILES | SIAE inh | PRMT1 inh | HTRA1 inhibitor | TCR CD3 inh | rCAG binder | ABHD4 inh | PRMT1 confirm
CC(C)(C)OC(=O)N[C@@H](Cc1ccccc1)c1nnc(S(=O)(=O)Cc2ccccc2)o1 | 8 | 54* | . | 6 | -7 | 22 | 21
COC(=O)C1CN(C2CC2)CCS(=O)(=O)N1Cc1cn(Cc2ccc(Cl)cc2)nn1 (stereo not drawn) | 1 | 0 | . | . | -1 | 1 | .
Fc1ccc(Nc2cncc(-c3ccsc3)c2)cc1Cl | -3 | 25* | . | -5 | 7 | 4 | 2
Cc1ccc(N2C(=O)CC(Sc3ccccc3C(=O)O)C2=O)c([N+](=O)[O-])c1 (stereo not drawn) | 5 | 63* | -1 | 3 | 11 | 9 | 65*
CC[C@@H](CCCCCC#N)CCC(=O)N(c1ccccc1)c1ccccc1 | 9 | -2 | . | . | 2 | -14 | .
CCOc1ccc(-n2ccnc(SCC(=O)Nc3cccc(OC)c3)c2=O)cc1 | 12 | 39* | -9 | 4 | 2 | 0 | 42*
Cc1nc(SCc2ccc(O)c([N+](=O)[O-])c2)c([N+](=O)[O-])[nH]1 | 4 | 35* | 0 | 1 | 3 | 25 | -3
C=CCn1c(=S)[nH]c2scc(-c3ccc(C)o3)c2c1=O | 6 | 28* | -4 | 6 | 19 | -6 | 16
Oc1ccc(CNc2cccnc2)c2cccnc12 | 10 | 39* | . | . | . | 6 | 34*
Cc1cc(C)cc(-n2c3nc4ccccc4nc3c3c(=O)n(Cc4ccco4)cnc32)c1 | -11 | 52* | -26 | -3 | 24 | -18 | 18
COc1ccc(Cn2ccc3ccc(-c4ccc5ccn(Cc6cccc(F)c6)c5c4)cc32)cc1 | -4 | 7 | . | . | 21 | 5 | .
C#CCNC(=O)C[C@H]1C[C@@]2(C(=O)OCC)CCCC3=C2N(CCC3)C1=O | 4 | -1 | . | . | 2 | 1 | .
Cc1c(C(=O)NCc2cccs2)oc2ccc(Br)cc12 | -1 | 4 | -34 | -5 | 6 | -5 | .
O=C(N/N=C/c1ccc(N2CCCCC2)o1)c1ccccc1[N+](=O)[O-] | 8 | 31* | 6 | 1 | 11 | 11 | 5
CN1C(=O)c2cc(NC(=O)c3ccc(F)cc3)ccc2OC[C@H]2O[C@H](CC(=O)NC3CCC3)CC[C@H]21 | 7 | -1 | . | . | 2 | -3 | .
O=C(NC1CCCCN(Cc2ccc(OC(F)(F)F)cc2)C1=O)c1cccc(F)c1 (stereo not drawn) | 0 | -2 | . | . | 1 | -4 | .
N#CCC[C@@H]1CC[C@]2(CCCN(C(=O)c3cccnc3)C2)O1 | 1 | -7 | . | . | 0 | 3 | .
CC(C)CC1CC(C)(c2csc(NNC(=O)c3ccccc3)n2)OC1=O (stereo not drawn) | 11 | 42* | -12 | 4 | 22 | 12 | -3
COc1cc2c(cc1OC)CN(C1CC(=O)N(c3c(C)cccc3C)C1=O)CC2 (stereo not drawn) | -8 | 32* | 0 | -7 | 13 | -10 | 1
COC(=O)[C@H]1C[C@@]2(N3CCCC3)c3ccccc3N[C@H]2N1S(C)(=O)=O | 5 | 1 | . | . | 5 | 3 | .
COc1ccc(Cn2cc(CN3CC=CS3(=O)=O)nn2)cc1 | 1 | 7 | . | . | 2 | -1 | .
CCOC(=O)c1c[nH]c(=S)n(-c2ccccc2)c1=O | 1 | 0 | -3 | 0 | 1 | -1 | .
